# Measurements taken from ChEMBL document CHEMBL1139804, “In vitro affinities of various halogenated benzamide derivatives as potential radioligands for non-invasive quantification of D(2)-like dopamine receptors” (Bioorg Med Chem, 2007).
# What was measured:
# D(2) dopamine receptor [1] = target: T1, D(2) dopamine receptor (Homo sapiens, UniProt P14416); experiment: Displacement of [3H]spiperone from dopamine D2long receptor in CHO cells; format: cell-based
# Outline: (§1)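 Competition binding used membranes from stably transfected CHO cells expressing human D2long, D2short, D3 or D4.4 receptor, with [³H]spiperone at 0.1 nM final.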
# D(2) dopamine receptor [2] = target: T1, D(2) dopamine receptor; experiment: Displacement of [3H]spiperone from dopamine D2short receptor in CHO cells; format: cell-based; outline: as §1
# [3] = Displacement of [3H]prazosin from adrenergic-alpha-1 receptor in pig cortical membrane
# [4] = Lipophilicity, log D at pH 7.4; details: buffer
# D(4) dopamine receptor = target: T2, D(4) dopamine receptor (Homo sapiens, UniProt P21917); experiment: Displacement of [3H]spiperone from dopamine D4.4 receptor in CHO cells; format: cell-based; outline: as §1
# T2 sequence (P21917 whole entry): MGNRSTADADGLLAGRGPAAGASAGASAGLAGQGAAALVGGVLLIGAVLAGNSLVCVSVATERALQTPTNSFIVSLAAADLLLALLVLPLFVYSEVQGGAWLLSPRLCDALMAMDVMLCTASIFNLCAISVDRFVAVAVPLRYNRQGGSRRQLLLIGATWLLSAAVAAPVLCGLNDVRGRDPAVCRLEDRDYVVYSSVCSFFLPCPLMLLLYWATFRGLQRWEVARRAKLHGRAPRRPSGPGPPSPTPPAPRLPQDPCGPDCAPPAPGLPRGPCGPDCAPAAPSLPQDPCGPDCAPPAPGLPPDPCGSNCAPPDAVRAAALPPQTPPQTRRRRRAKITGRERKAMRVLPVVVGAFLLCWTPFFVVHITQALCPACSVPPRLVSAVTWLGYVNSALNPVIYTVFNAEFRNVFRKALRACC
# [5] = Displacement of [3H]ketanserin from serotonin 5-HT2 receptor in pig cortical membrane
# [6] = Displacement of [3H]8HO-DPAT from serotonin 5-HT1A receptor in pig cortical membrane
# D(3) dopamine receptor = D(3) dopamine receptor (Homo sapiens, UniProt P35462); experiment: Displacement of [3H]spiperone from dopamine D3 receptor in CHO cells; format: cell-based; outline: as §1
# D(1A) dopamine receptor = D(1A) dopamine receptor (Sus scrofa, UniProt P50130); experiment: Displacement of [3H]SCH23990 from dopamine D1 receptor in pig striatal membrane; format: cell membranes, Striatum
# Sequence of D(1A) dopamine receptor (P50130 whole entry): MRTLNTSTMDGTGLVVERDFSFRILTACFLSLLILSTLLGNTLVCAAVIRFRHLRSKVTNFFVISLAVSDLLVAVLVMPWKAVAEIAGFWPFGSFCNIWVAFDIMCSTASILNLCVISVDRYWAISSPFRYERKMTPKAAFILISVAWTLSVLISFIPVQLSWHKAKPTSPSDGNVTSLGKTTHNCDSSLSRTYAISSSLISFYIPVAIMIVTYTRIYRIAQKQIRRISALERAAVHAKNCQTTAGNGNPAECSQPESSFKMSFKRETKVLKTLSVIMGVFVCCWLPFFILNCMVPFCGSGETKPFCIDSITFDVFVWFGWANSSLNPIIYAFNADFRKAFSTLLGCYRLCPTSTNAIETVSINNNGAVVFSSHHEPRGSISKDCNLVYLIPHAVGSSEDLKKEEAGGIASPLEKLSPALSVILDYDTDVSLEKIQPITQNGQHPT
# T1 sequence (P14416 whole entry): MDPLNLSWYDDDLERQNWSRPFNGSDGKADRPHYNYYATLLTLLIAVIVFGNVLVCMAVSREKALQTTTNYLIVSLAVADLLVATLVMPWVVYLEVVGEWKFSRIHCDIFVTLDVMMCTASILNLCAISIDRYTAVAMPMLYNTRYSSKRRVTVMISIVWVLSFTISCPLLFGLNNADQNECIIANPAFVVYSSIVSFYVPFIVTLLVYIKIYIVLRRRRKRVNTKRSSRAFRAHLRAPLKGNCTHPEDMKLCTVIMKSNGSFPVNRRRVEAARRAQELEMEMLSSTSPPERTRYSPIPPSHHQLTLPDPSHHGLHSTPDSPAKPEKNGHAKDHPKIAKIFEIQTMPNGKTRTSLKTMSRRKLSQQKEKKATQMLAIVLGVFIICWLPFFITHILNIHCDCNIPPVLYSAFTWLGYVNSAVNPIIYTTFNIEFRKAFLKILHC
# Sequence of D(3) dopamine receptor (P35462 whole entry): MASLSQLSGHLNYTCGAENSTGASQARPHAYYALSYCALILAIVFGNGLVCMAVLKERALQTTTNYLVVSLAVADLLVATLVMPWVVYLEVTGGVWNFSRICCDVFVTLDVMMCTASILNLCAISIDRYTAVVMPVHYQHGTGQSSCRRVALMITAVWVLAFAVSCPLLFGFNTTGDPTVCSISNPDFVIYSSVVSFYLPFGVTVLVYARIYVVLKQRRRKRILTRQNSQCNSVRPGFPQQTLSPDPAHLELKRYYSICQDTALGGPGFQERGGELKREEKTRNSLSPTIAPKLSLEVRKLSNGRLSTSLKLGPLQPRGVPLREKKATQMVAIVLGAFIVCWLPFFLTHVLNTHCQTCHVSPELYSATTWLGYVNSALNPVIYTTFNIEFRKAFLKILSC
Structure (SMILES),Ki (D(2) dopamine receptor [1]),Ki (D(2) dopamine receptor [2]),Ki [3],logD [4],Ki (D(4) dopamine receptor),Ki [5],Ki [6],Ki (D(3) dopamine receptor),Ki (D(1A) dopamine receptor)
C=CCN1CCC[C@H]1CNC(=O)c1cc(I)ccc1OC,14 nM,15 nM,2000 nM,2.81,630 nM,2400 nM,170 nM,11 nM,13000 nM
CCN1CCC[C@H]1CNC(=O)c1c(O)c(Cl)cc(Cl)c1OC [RACLOPRIDE],–,–,3000 nM,–,3100 nM,3500 nM,4400 nM,15 nM,37000 nM
C=CCN1CCC[C@H]1CNC(=O)c1cc(Br)ccc1OC,23 nM,27 nM,2000 nM,2.71,1700 nM,2100 nM,230 nM,22 nM,17000 nM

# The next molecules have a lower Ki [3] than those just listed; values first:
Ki (D(2) dopamine receptor [1]),Ki (D(2) dopamine receptor [2]),Ki [3],logD [4],Ki (D(4) dopamine receptor),Ki [5],Ki [6],Ki (D(3) dopamine receptor),Ki (D(1A) dopamine receptor),Structure (SMILES)
30 nM,30 nM,1900 nM,2.63,3000 nM,4500 nM,2300 nM,33 nM,30000 nM,C=CCN1CCC[C@H]1CNC(=O)c1cc(CCCF)ccc1OC
0.68 nM,0.74 nM,1100 nM,2.91,250 nM,490 nM,150 nM,0.46 nM,18000 nM,C=CCN1CCC[C@H]1CNC(=O)c1cc(I)cc(OC)c1OC
4.2 nM,4.2 nM,1900 nM,3.13,570 nM,2000 nM,1100 nM,4.2 nM,12000 nM,CCN1CCC[C@H]1CNC(=O)c1c(OC)ccc(I)c1O [IOLOPRIDE]
0.85 nM,0.88 nM,1600 nM,2.83,210 nM,1100 nM,140 nM,0.6 nM,13000 nM,C=CCN1CCC[C@H]1CNC(=O)c1cc(Br)cc(OC)c1OC
2.2 nM,2.1 nM,970 nM,2.66,1300 nM,3700 nM,1100 nM,–,18000 nM,C=CCN1CCC[C@H]1CNC(=O)c1cc(CCCF)cc(OC)c1OC [FALLYPRIDE]
